In ChEMBL document CHEMBL3797089, “Morusin Induces TRAIL Sensitization by Regulating EGFR and DR5 in Human Glioblastoma Cells” (J Nat Prod, 2016):
Active and inactive are the calls of the source. The calls are words filed in the database; no cut-off is given here.

Assays:
[1] = test system: U-87 MG; assay: Induction of DR4 expression in human U87MG cells at 25 uM after 24 hrs by FITC-conjugated flow cytometric analysis; format: functional, cell-based; conditions: U-87MG ATCC
Summary of the method: (§1)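 Cells given 25 μM morusin for 24 h, then stained on ice for 30 min with 0.5 μg/mL FITC-conjugated anti-DR4, anti-DR5 or isotype IgG in FACS buffer. Surface expression read by flow cytometry.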

[2] = Reduction of survivin expression in human U87MG cells at 25 uM by Western blot analysis; format: functional, cell-based; conditions: U-87MG ATCC, TDE = time-dependent effect
Summary of the method: (§2)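 Time course: U87MG and U373MG cells were exposed to 25 μM morusin for the indicated times. Whole-cell extracts were Western blotted, with β-actin as internal control.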

[3] = Reduction of survivin expression in human U373MG cells after 24 hrs by Western blot analysis; format: functional, cell-based; conditions: U-373MG ATCC
Summary of the method: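 U87MG (MEM) and U373MG (RPMI) cells were given graded morusin concentrations for 24 h. Whole-cell extracts were immunoblotted for anti-apoptotic proteins, with β-actin as loading control.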

[4] = test system: T98G; assay: Induction of apoptosis in human T98G cells assessed as apoptic cells at 20 uM after 24 hrs by V-FITC/propidium iodide staining based flow cytometric analysis in presence of TRAIL; format: functional, cell-based
Summary of the method: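 (2–3) × 10^5 cells/well given TRAIL 50 ng/mL with morusin 20 μM for 24 h. Annexin V-FITC/PI double staining, flow cytometry; annexin V-positive cells counted as apoptotic. Mean ± SD, t-test against mock.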

[5] = test system: U-251; assay: Induction of DR5 expression in human U251MG cells after 24 hrs by Western blot analysis; format: functional, cell-based
Summary of the method: (§3)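 Cells exposed to a range of morusin concentrations for 24 h. Cell extracts immunoblotted for DR4, DR5, DcR1 and DcR2, with β-actin as internal control and HRP-conjugated secondary antibodies (1:5000).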

[6] = test system: T98G; assay: Induction of apoptosis in human T98G cells assessed as increase in cleaved PARP levels at 2.5 uM after 24 hrs by Western blot analysis in presence of TRAIL; format: functional, cell-based
Summary of the method: (§4)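 U87MG and T98G given TRAIL 25 ng/mL plus morusin 2.5 μM together for 24 h; single-agent arms used TRAIL 50 ng/mL or morusin 5 μM. Lysates immunoblotted for cleaved caspase 3, 8, 9 and cleaved PARP, with β-actin as internal control.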

[7] = Cytotoxicity against human LN18 cells assessed as reduction in cell viability after 24 hrs by MTT assay; format: functional, cell-based; conditions: LN-18, 24 h
Summary of the method: (§5)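 Seeded 3–5 × 10^3 cells/well, treated the next day with a range of morusin (DMSO stock) for 24 h, 37 °C, 5% CO2. Then fresh medium with 1 mg/mL MTT for 2 h at 37 °C, lysis buffer overnight at 37 °C, OD 570 nm. Mean ± SD from at least three independent experiments in triplicate.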

[8] = test system: U373 MG; assay: Induction of DR5 expression in human U373MG cells at 25 uM by Western blot analysis; format: functional, cell-based; conditions: U-373MG ATCC, TDE = time-dependent effect
Summary of the method: (§6)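 Time course: U87MG and U373MG cells held at 25 μM morusin for the times indicated. Extracts immunoblotted (cIAP1 or DR5), with β-actin as loading control.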

[9] = Reduction of PDGFR expression in human U87MG cells at 25 uM after 24 hrs by Western blot analysis; format: functional, cell-based; conditions: U-87MG ATCC
Summary of the method: (§7)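 LN18, U87MG, T98G, U251MG and U373MG glioblastoma cells were exposed to morusin for 24 h. Cells were maintained in DMEM, MEM or RPMI with 10% FBS at 37 °C and 5% CO2. Whole-cell lysates were Western blotted for receptor proteins, with β-actin as internal control.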

[10] = Reduction of XIAP expression in human U373MG cells at 25 uM by Western blot analysis; format: functional, cell-based; conditions: U-373MG ATCC, TDE = time-dependent effect; summary of the method: as §2
[11] = test system: T98G; assay: Cytotoxicity against human T98G cells assessed as reduction in cell viability measured up to 20 uM after 24 hrs by MTT assay in presence of TRAIL; format: functional
Summary of the method: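 MTT viability. 3–5 × 10^3 cells/well, treated the next day with TRAIL 100 ng/mL plus increasing morusin concentrations for 24 h. 1 mg/mL MTT for 2 h at 37 °C, lysis overnight, OD 570 nm. Living-cell fractions were used for combination index analysis. Mean ± SD, at least three independent experiments.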

[12] = test system: U-87 MG; assay: Effect on DR4 expression in human U87MG cells upto 25 uM after 24 hrs by Western blot analysis; format: functional, cell-based; conditions: U-87MG ATCC; summary of the method: as §3
[13] = Cytotoxicity against human U87MG cells assessed as reduction in cell viability after 24 hrs by MTT assay; format: functional, cell-based, U-87MG ATCC; conditions: U-87 MG; summary of the method: as §5
[14] = Reduction of PDGFR expression in human U373MG cells at 25 uM after 24 hrs by Western blot analysis; format: functional, cell-based; conditions: U-373MG ATCC; summary of the method: as §7
[15] = Reduction of survivin expression in human U373MG cells at 25 uM by Western blot analysis; format: functional, cell-based; conditions: U-373MG ATCC, TDE = time-dependent effect; summary of the method: as §2
[16] = test system: U-251; assay: Effect on DcR2 expression in human U251MG cells upto 25 uM after 24 hrs by Western blot analysis; format: functional, cell-based; summary of the method: as §3
[17] = test system: U373 MG; assay: Effect on cIAP1 expression in human U373MG cells at 25 uM after 3 to 18 hrs by Western blot analysis; format: functional, cell-based; conditions: U-373MG ATCC; summary of the method: as §6
[18] = test system: U-87 MG; assay: Induction of apoptosis in human U87MG cells assessed as increase in cleaved caspase 8 levels at 2.5 uM after 24 hrs by Western blot analysis in presence of TRAIL; format: functional, cell-based; conditions: U-87MG ATCC; summary of the method: as §4
[19] = Reduction of EGFR expression in human U251MG cells at 25 uM after 24 hrs by Western blot analysis; format: functional, cell-based; conditions: U-251; summary of the method: as §7
[20] = test system: U-87 MG; assay: Induction of apoptosis in human U87MG cells assessed as increase in cleaved caspase 3 levels at 2.5 uM after 24 hrs by Western blot analysis in presence of TRAIL; format: functional, cell-based; conditions: U-87MG ATCC; summary of the method: as §4
[21] = Reduction of PDGFR expression in human U251MG cells at 25 uM after 24 hrs by Western blot analysis; format: functional, cell-based; conditions: U-251; summary of the method: as §7
[22] = Reduction of EGFR expression in human U87MG cells at 25 uM after 24 hrs by Western blot analysis; format: functional, cell-based; conditions: U-87MG ATCC; summary of the method: as §7
[23] = test system: U-251; assay: Effect on DR4 expression in human U251MG cells upto 25 uM after 24 hrs by Western blot analysis; format: functional, cell-based; summary of the method: as §3
[24] = molecular target: Epidermal growth factor receptor (Homo sapiens) (UniProt P00533); assay: Inhibition of EGFR phosphorylation in human U87MG cells measured up to 25 uM after 24 hrs by Western blot analysis; format: cell-based; conditions: U-87MG ATCC
Summary of the method: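 Cells grown in MEM (U87MG) or RPMI (U373MG) with 10% FBS, 5% CO2, 37 °C. Treated for 24 h with the indicated concentrations of morusin (DMSO stock). Whole-cell lysates immunoblotted for phosphorylated and total proteins, with β-actin as internal control.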

[25] = test system: U-87 MG; assay: Induction of DR5 expression in human U87MG cells after 24 hrs by Western blot analysis; format: functional, cell-based; conditions: U-87MG ATCC; summary of the method: as §3
[26] = Reduction of XIAP mRNA expression in human U87MG cells after 24 hrs by RT-qPCR analysis; format: functional, cell-based; conditions: U-87MG ATCC
Summary of the method: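 U87MG cells were treated with graded morusin for 24 h. Total RNA was extracted with TRI Reagent, and 1 μg was reverse transcribed. XIAP and survivin mRNA were quantified by RT-qPCR, normalized to GAPDH. Results are mean ± SD from at least three independent experiments; unpaired t-test.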

[27] = test system: U373 MG; assay: Induction of DR5 expression in human U373MG cells at 25 uM after 24 hrs by FITC-conjugated flow cytometric analysis; format: functional, cell-based; conditions: U-373MG ATCC; summary of the method: as §1

Sequence of Epidermal growth factor receptor (Homo sapiens) (P00533 whole entry): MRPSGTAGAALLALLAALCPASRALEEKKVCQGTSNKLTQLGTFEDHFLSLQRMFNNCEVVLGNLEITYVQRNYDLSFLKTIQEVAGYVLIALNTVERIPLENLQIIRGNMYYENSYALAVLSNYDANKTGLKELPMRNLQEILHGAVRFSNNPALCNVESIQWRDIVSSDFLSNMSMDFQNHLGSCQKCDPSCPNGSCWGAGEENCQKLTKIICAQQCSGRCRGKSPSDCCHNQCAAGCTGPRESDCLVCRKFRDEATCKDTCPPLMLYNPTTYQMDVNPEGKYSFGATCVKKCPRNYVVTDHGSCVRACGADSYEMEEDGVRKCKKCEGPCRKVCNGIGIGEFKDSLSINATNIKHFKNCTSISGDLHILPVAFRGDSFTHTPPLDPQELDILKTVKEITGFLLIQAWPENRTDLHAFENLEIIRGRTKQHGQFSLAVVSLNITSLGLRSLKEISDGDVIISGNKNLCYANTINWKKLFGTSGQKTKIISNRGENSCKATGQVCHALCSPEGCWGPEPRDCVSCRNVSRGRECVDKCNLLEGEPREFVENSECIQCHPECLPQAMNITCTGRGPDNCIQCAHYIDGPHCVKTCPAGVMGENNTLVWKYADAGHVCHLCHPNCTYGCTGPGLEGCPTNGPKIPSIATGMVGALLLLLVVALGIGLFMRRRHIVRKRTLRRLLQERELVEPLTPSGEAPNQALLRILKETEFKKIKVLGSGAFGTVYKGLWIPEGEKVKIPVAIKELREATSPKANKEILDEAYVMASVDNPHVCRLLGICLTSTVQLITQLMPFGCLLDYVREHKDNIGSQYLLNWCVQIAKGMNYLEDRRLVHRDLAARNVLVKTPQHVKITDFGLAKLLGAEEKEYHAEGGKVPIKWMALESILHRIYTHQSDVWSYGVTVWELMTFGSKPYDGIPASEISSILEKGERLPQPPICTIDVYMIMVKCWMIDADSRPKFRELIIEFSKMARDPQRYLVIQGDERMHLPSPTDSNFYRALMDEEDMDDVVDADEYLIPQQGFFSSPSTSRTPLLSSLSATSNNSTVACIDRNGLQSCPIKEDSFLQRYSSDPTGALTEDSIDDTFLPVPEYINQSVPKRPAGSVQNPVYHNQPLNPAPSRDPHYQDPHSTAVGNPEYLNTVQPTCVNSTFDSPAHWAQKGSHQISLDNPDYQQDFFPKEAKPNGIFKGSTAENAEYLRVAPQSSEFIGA

For `CC(C)=CCc1c(-c2ccc(O)cc2O)oc2c3c(cc(O)c2c1=O)OC(C)(C)C=C3` [MORUSIN], the Activity [1] was “inactive”, the inhibition [2] was “tde” and the inhibition [3] was “Dose-dependent effect”. The Activity [4] was “Active”, the Activity [5] was “Dose-dependent effect” and the Activity [6] was “Active”. For the same molecule, the IC50 [7] was 24 µM, the Activity [8] was “tde” and the Activity [9] was “Active”. For the same molecule, the inhibition [10] was “tde”, the CI [11] was <0.8 and the Activity [12] was “inactive”. The IC50 [13] was 24 µM, the Activity [14] was “Active” and the inhibition [15] was “tde”. The Activity [16] was “inactive”, the Activity [17] was “inactive” and the Activity [18] was “Active”. For the same molecule, the Activity [19] was “Active”, the Activity [20] was “Active” and the Activity [21] was “Active”. For the same molecule, the Activity [22] was “Active”, the Activity [23] was “inactive” and the inhibition [24] was “Active”. For the same molecule, the Activity [25] was “Dose-dependent effect”, the Activity [26] was “Dose-dependent effect” and the Activity [27] was “Active”.
